# Experimental data: PubChem BioAssay
# “And” between values parts separate entries of the source, which are not always exact repeats. Equal entries are not always repeated. The source made the active and inactive calls.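 The calls were made as follows, unless noted: active = active in primary screen and both duplicates, each dropping signal beyond three positive-control SD with fluorescence still positive; inactive = the rest.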
# Target: Short transient receptor potential channel 6 (Mus musculus) (UniProt Q61143)
# Sequence (Q61143 whole entry, looked up): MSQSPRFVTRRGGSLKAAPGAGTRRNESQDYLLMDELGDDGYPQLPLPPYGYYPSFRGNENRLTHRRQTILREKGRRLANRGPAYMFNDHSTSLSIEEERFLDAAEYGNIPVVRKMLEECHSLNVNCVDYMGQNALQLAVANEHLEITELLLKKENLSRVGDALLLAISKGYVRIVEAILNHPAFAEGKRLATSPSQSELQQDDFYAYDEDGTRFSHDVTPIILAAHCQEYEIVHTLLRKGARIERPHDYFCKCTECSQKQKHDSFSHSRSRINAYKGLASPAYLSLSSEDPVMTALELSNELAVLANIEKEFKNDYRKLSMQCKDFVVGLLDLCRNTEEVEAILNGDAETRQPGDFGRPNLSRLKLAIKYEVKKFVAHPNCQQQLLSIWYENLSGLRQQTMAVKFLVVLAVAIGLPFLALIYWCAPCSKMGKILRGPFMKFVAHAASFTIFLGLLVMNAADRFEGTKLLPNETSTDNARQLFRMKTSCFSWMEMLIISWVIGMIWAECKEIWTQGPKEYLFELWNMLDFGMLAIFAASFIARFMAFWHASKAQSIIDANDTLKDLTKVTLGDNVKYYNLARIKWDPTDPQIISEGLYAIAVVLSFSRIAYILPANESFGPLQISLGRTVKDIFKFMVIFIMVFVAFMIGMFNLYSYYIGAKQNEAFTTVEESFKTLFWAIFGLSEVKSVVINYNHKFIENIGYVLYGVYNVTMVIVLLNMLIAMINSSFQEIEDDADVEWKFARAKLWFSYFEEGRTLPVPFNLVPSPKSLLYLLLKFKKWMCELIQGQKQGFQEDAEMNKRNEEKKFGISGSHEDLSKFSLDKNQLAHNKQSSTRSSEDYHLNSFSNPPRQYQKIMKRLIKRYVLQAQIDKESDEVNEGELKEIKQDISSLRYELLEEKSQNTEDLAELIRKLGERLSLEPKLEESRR
# Assay: inhibition of mouse TRPC6 channel, confirmation, selectivity assay for TRPC4 inhibitor project, cell-based, HEK293, membrane potential dye, duplicate (AID 434948)
# Settings: HEK293 TRPC6, membrane potential dye fluorescence, at 10 µM, stimulated with maximal-effect acetylcholine; stronger effect = higher value
# Summary of the method: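 System: TRPC6-expressing HEK293 cells; Also added: acetylcholine at maximal (ECmax) concentration, added after compound; Incubation: 45 min RT dye load, 110 s compound, 110 s agonist read; Read-out basis: integrated fluorescence change ratio over baseline, normalized to positive controls; Repeats: two replicates; Signal: kinetic fluorescence of membrane potential dye with 5 s baseline.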
row,SMILES,outcome
1,COc1ccc(C(CNC(=O)COc2ccccc2OC)N(C)C)cc1OC (stereo not drawn),inactive
2,COc1ccc(C(CNC(=O)CCOc2ccccc2)N(C)C)cc1 (stereo not drawn),inactive
3,CN(C)C(CNc1ccc(C(F)(F)F)cn1)c1ccccc1 (stereo not drawn),inactive
4,Fc1ccc(-n2cc(CNCCc3cccnc3)c(-c3ccccc3Cl)n2)cc1,inactive
5,CCOC(=O)c1ccc(NC(=O)NCCc2cnc[nH]2)cc1,inactive
6,CN1CCN(C(=O)c2cccn(Cc3c(Cl)cccc3Cl)c2=O)CC1,inactive
7,Cc1sc2ncnc(NCC(c3ccccc3)N(C)C)c2c1C (stereo not drawn),inactive
8,O=C(O)C1C2C=CC(C2)C1C(=O)N1CCN(C/C=C/c2ccccc2)CC1 (stereo not drawn),inactive
9,CCCCN(CC)CCNC(=O)c1cc2c(-c3ccc(Cl)cc3)nn(C)c2s1,inactive
10,O=C(Nc1ccncc1)c1ccc(Cl)c(S(=O)(=O)N2CCc3ccccc32)c1,inactive
11,CC(=O)OCC[N+](C)(C)C,inactive
12,COc1ccc(CCN(C)C(=O)C2CCCN(C3CCN(Cc4ccccc4)CC3)C2)cc1OC (stereo not drawn),inactive
13,Cc1cc(C)cc(NC(=S)N2CCN(c3ncc(C(F)(F)F)cc3Cl)CC2)c1,inactive
14,COc1ccc(C(CNC(=O)Cc2ccc(-c3ccccc3)cc2)N(C)C)cc1 (stereo not drawn),inactive
15,O=c1c(Cc2ccccc2)c(O)ccn1CCc1cnc[nH]1,inactive
16,COc1ccc(C(=O)NNC(=S)NC(=O)c2cccs2)cc1,inactive
17,CCC(=O)NC(C)C(c1cccs1)N1CCN(c2ccccc2)CC1 (stereo not drawn),inactive
18,NCCCNC(=O)c1cc2ccccc2[nH]1,inactive
19,Cn1c2ccccc2c(=O)c2c(=O)n(C3CCCCC3)c(-c3ccco3)nc21,inactive
20,COc1ccc(-n2c3c(cc(C(=O)NNc4ccccc4)c2=O)C(=O)CC(C)(C)C3)cc1,inactive

row,SMILES,outcome
1,O=C(c1sc2ccccc2c1Cl)N(Cc1ccccc1)C1CCS(=O)(=O)C1 (stereo not drawn),inactive
2,CN(C)C(CNC(=S)Nc1ccc(Cl)cc1)c1cccnc1 (stereo not drawn),inactive
3,O=C1/C(=C\c2cc([N+](=O)[O-])ccc2O)SC(=S)N1Cc1ccc(Cl)cc1,inactive
4,Cc1ccc(C(=O)NNC(=S)NC(=O)COc2ccccc2)cc1,inactive
5,CCCCCc1c(O)nc(SCCN(C)C)[nH]c1=O,inactive
6,CC1CC(C)CN(CCCNS(=O)(=O)c2cc(Br)cc3c2N(C(=O)C2CC2)CC3)C1 (stereo not drawn),inactive
7,CN1C2C=C(N(CCc3ccccc3)C(=O)c3ccc(Cl)cc3)CC1CC2 (stereo not drawn),inactive
8,Cc1ccccc1C(=O)NNC(=S)NC(=O)COc1ccccc1,inactive
9,CCOC(=O)C1(CC2CCCCO2)CCN(Cc2cc(F)ccc2-n2cccn2)CC1 (stereo not drawn),inactive
10,Cc1ccc(NC(=O)CCN2CCC(Cc3ccccc3)CC2)cc1,inactive
11,CCCn1ncc(CN2CCC(n3nccc3NC(=O)CCc3ccccc3)CC2)c1C,inactive
12,Cc1sc2ncnc(NCC(c3ccco3)N(C)C)c2c1C (stereo not drawn),inactive
13,CCCN(CCC)CCNC(=O)CCC(=O)Nc1ccc2nc(N3CCOCC3)cc(C)c2c1,inactive
14,CCN1CCN(c2c(Cl)cccc2NC(=O)c2ccc([N+](=O)[O-])cc2)CC1,inactive
15,CN1CCN(c2ccc(NC(=O)c3ccc(-c4cccc([N+](=O)[O-])c4)o3)cc2)CC1,inactive
16,OCCC1CN(Cc2ccccc2-c2ccco2)CCN1Cc1ccccc1 (stereo not drawn),inactive
17,CN(C)C(CNC(=O)NC1CCCCC1)c1cccnc1 (stereo not drawn),inactive
18,O=C1S/C(=C\c2ccc(N3CCOCC3)o2)C(=O)N1Cc1c(F)cccc1Cl,inactive
19,COCCCn1c(N)c(-c2nc3ccccc3n2C)c2nc3ccccc3nc21,inactive

# Target: Short transient receptor potential channel 6 (Mus musculus) (UniProt Q61143)
# Assay: activation of mouse TRPC6 channel, confirmation, selectivity assay for TRPC4 activator project, cell-based, HEK293, membrane potential dye, duplicate (AID 434950;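 active = membrane potential signal rise above negative control mean plus 3 SD in both duplicates, also active in the earlier TRPC4 screen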;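 as to activation: 0% = buffer only wells and 100% = acetylcholine maximal-effect wells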)
# Settings: HEK293 TRPC6, membrane potential fluorescence, at 10 µM; stronger effect = higher value
SMILES,activation,outcome
COc1ccc(C(CNC(=O)COc2ccccc2OC)N(C)C)cc1OC (stereo not drawn),35% (active),
COc1ccc(C(CNC(=O)CCOc2ccccc2)N(C)C)cc1 (stereo not drawn),45% (active),
CN(C)C(CNc1ccc(C(F)(F)F)cn1)c1ccccc1 (stereo not drawn),32% (active),
Fc1ccc(-n2cc(CNCCc3cccnc3)c(-c3ccccc3Cl)n2)cc1,31% (active),
CCOC(=O)c1ccc(NC(=O)NCCc2cnc[nH]2)cc1,38% (active),
CN1CCN(C(=O)c2cccn(Cc3c(Cl)cccc3Cl)c2=O)CC1,,inactive
Cc1sc2ncnc(NCC(c3ccccc3)N(C)C)c2c1C (stereo not drawn),,inactive
O=C(O)C1C2C=CC(C2)C1C(=O)N1CCN(C/C=C/c2ccccc2)CC1 (stereo not drawn),26% (active),
CCCCN(CC)CCNC(=O)c1cc2c(-c3ccc(Cl)cc3)nn(C)c2s1,,inactive
O=C(Nc1ccncc1)c1ccc(Cl)c(S(=O)(=O)N2CCc3ccccc32)c1,,inactive
CC(=O)OCC[N+](C)(C)C,91.5% (active) and 116% (active),
COc1ccc(CCN(C)C(=O)C2CCCN(C3CCN(Cc4ccccc4)CC3)C2)cc1OC (stereo not drawn),50% (active),
Cc1cc(C)cc(NC(=S)N2CCN(c3ncc(C(F)(F)F)cc3Cl)CC2)c1,25% (active),
COc1ccc(C(CNC(=O)Cc2ccc(-c3ccccc3)cc2)N(C)C)cc1 (stereo not drawn),56% (active),
O=c1c(Cc2ccccc2)c(O)ccn1CCc1cnc[nH]1,,inactive
COc1ccc(C(=O)NNC(=S)NC(=O)c2cccs2)cc1,41.5% (active),
CCC(=O)NC(C)C(c1cccs1)N1CCN(c2ccccc2)CC1 (stereo not drawn),29% (active),
NCCCNC(=O)c1cc2ccccc2[nH]1,,inactive
Cn1c2ccccc2c(=O)c2c(=O)n(C3CCCCC3)c(-c3ccco3)nc21,,inactive
COc1ccc(-n2c3c(cc(C(=O)NNc4ccccc4)c2=O)C(=O)CC(C)(C)C3)cc1,,inactive

SMILES,activation,outcome
O=C(c1sc2ccccc2c1Cl)N(Cc1ccccc1)C1CCS(=O)(=O)C1 (stereo not drawn),36% (active),
CN(C)C(CNC(=S)Nc1ccc(Cl)cc1)c1cccnc1 (stereo not drawn),,inactive
O=C1/C(=C\c2cc([N+](=O)[O-])ccc2O)SC(=S)N1Cc1ccc(Cl)cc1,529% (active),
Cc1ccc(C(=O)NNC(=S)NC(=O)COc2ccccc2)cc1,,inactive
CCCCCc1c(O)nc(SCCN(C)C)[nH]c1=O,,inactive
CC1CC(C)CN(CCCNS(=O)(=O)c2cc(Br)cc3c2N(C(=O)C2CC2)CC3)C1 (stereo not drawn),30% (active),
CN1C2C=C(N(CCc3ccccc3)C(=O)c3ccc(Cl)cc3)CC1CC2 (stereo not drawn),50% (active),
Cc1ccccc1C(=O)NNC(=S)NC(=O)COc1ccccc1,,inactive
CCOC(=O)C1(CC2CCCCO2)CCN(Cc2cc(F)ccc2-n2cccn2)CC1 (stereo not drawn),76.5% (active),
Cc1ccc(NC(=O)CCN2CCC(Cc3ccccc3)CC2)cc1,,inactive
CCCn1ncc(CN2CCC(n3nccc3NC(=O)CCc3ccccc3)CC2)c1C,36.5% (active),
Cc1sc2ncnc(NCC(c3ccco3)N(C)C)c2c1C (stereo not drawn),,inactive
CCCN(CCC)CCNC(=O)CCC(=O)Nc1ccc2nc(N3CCOCC3)cc(C)c2c1,,inactive
CCN1CCN(c2c(Cl)cccc2NC(=O)c2ccc([N+](=O)[O-])cc2)CC1,,inactive
CN1CCN(c2ccc(NC(=O)c3ccc(-c4cccc([N+](=O)[O-])c4)o3)cc2)CC1,,inactive
OCCC1CN(Cc2ccccc2-c2ccco2)CCN1Cc1ccccc1 (stereo not drawn),63.5% (active),
CN(C)C(CNC(=O)NC1CCCCC1)c1cccnc1 (stereo not drawn),29.5% (active),
O=C1S/C(=C\c2ccc(N3CCOCC3)o2)C(=O)N1Cc1c(F)cccc1Cl,280% (active),
COCCCn1c(N)c(-c2nc3ccccc3n2C)c2nc3ccccc3nc21,137% (active),
